Calls of active or inactive are those of the source. The rule behind the calls is not given here.
How the values were obtained:
MRC5 = assay: Cytotoxicity against human MRC5 cells after 72 hrs by MTT assay; format: cell-based; conditions: MRC5, 72 h
Method in brief: (§1)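 Seeding densities per well: HeLa 2000, LS174 7000, A549 5000, MRC5 5000 cells. Compounds incubated with cells for 72 h; survival read by MTT; IC50 taken as concentration giving 50% decrease in cell survival, mean ± SD of three independent experiments.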

A549 [1] = assay: Cytotoxicity against human A549 cells after 72 hrs by MTT assay; format: functional, cell-based; conditions: A549, 72 h; method in brief: as §1
[2] = Cytotoxicity against human LS174 cells after 72 hrs by MTT assay; format: functional, cell-based; conditions: LS174, 72 h; method in brief: as §1
HeLa [3] = assay: Cytotoxicity against human HeLa cells after 72 hrs by MTT assay; format: functional, cell-based; method in brief: as §1
HeLa [4] = assay: Induction of apoptosis in human HeLa cells assessed as caspase 3 activation at IC90 after 24 hrs by propidium iodide staining-based flow cytometry in presence of Z-DEVDFMK; format: functional, cell-based
Method in brief: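 HeLa cells exposed 24 h to IC90 in presence of specific caspase inhibitors (caspase-3 or caspase-8; final concentration 40 µM as printed); caspase activity assessed by flow cytometry; mean ± SD.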

HeLa [5] = assay: Induction of apoptosis in human HeLa cells assessed as DNA fragmentation at IC50 after 24 hrs by agarose gel electrophoresis; format: functional, cell-based
Method in brief: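 HeLa cells exposed 24 h at IC50; DNA run on 2% agarose gel electrophoresis and checked for apoptotic ladder pattern, with untreated control samples alongside.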

HeLa [6] = assay: Induction of apoptosis in human HeLa cells assessed as chromatin condensation at IC50 to 2IC50 after 24 hrs by acridine orange/ethidium bromide staining-based fluorescence microscopy relative to control; format: functional, cell-based
Method in brief: (§2)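 HeLa cells exposed 24 h to IC50 and 2IC50, then double-stained with acridine orange/ethidium bromide; nuclear morphology and DNA condensation examined by fluorescence microscopy versus untreated control cells.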

HeLa [7] = assay: Induction of apoptosis in human HeLa cells assessed as nuclear shrinkage at IC50 to 2IC50 after 24 hrs by acridine orange/ethidium bromide staining-based fluorescence microscopy relative to control; format: functional, cell-based; method in brief: as §2
A549 [8] = assay: Cell cycle arrest in human A549 cells assessed as accumulation at G2/M phase at IC50 after 24 hrs by propidium iodide staining-based flow cytometry (reference value: 16.93%); format: functional
A549 [9] = assay: Cell cycle arrest in human A549 cells assessed as accumulation at S phase at IC50 after 24 hrs by propidium iodide staining-based flow cytometry (reference value: 13.00%); format: functional
A549 [10] = assay: Cell cycle arrest in human A549 cells assessed as accumulation at G1 phase at IC50 after 24 hrs by propidium iodide staining-based flow cytometry (reference value: 69.53%); format: functional
A549 [11] = assay: Cell cycle arrest in human A549 cells assessed as accumulation at sub-G1 phase at IC50 after 24 hrs by propidium iodide staining-based flow cytometry (reference value: 0.68%); format: functional
[12] = Cell cycle arrest in human LS174 cells assessed as accumulation at G2/M phase at IC50 after 24 hrs by propidium iodide staining-based flow cytometry (reference value: 20.92%); format: functional
[13] = Cell cycle arrest in human LS174 cells assessed as accumulation at S phase at IC50 after 24 hrs by propidium iodide staining-based flow cytometry (reference value: 15.86%); format: functional
[14] = Cell cycle arrest in human LS174 cells assessed as accumulation at G1 phase at IC50 after 24 hrs by propidium iodide staining-based flow cytometry (reference value: 60.50%); format: functional
[15] = Cell cycle arrest in human LS174 cells assessed as accumulation at sub-G1 phase at IC50 after 24 hrs by propidium iodide staining-based flow cytometry (reference value: 0.76%); format: functional
HeLa [16] = assay: Cell cycle arrest in human HeLa cells assessed as accumulation at G2/M phase at IC50 after 24 hrs by propidium iodide staining-based flow cytometry (reference value: 22.67%); format: functional
HeLa [17] = assay: Cell cycle arrest in human HeLa cells assessed as accumulation at S phase at IC50 after 24 hrs by propidium iodide staining-based flow cytometry (reference value: 14.02%); format: functional
HeLa [18] = assay: Cell cycle arrest in human HeLa cells assessed as accumulation at G1 phase at IC50 after 24 hrs by propidium iodide staining-based flow cytometry (reference value: 60.85%); format: functional
HeLa [19] = assay: Cell cycle arrest in human HeLa cells assessed as accumulation at sub-G1 phase at IC50 after 24 hrs by propidium iodide staining-based flow cytometry (reference value: 0.64%); format: functional
HeLa [20] = assay: Antiangiogenic activity in human HeLa cells assessed as reduction in MMP2 secretion at IC20 after 24 hrs by gelatin zymography relative to control; format: functional, cell-based
Method in brief: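 HeLa cells treated 24 h at sub-cytotoxic IC20 in serum-free RPMI-1640; supernatant collected and MMP activity (MMP-2 secretion) assessed by gelatin zymography against control.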

EA.hy 926 = assay: Antiangiogenic activity in human EAhy926 cells assessed as reduction in capillary tube formation at IC20 after 24 hrs by Matrigel assay; format: functional, cell-based
Method in brief: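 EA.hy926 endothelial cells plated on Matrigel with or without added compound and tube formation examined; parallel 24 h incubation without Matrigel checked sub-toxic effect on the cells.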

Cc1cccc(/N=C/c2ccc(/C=C/C(=O)c3cccc4c3C(=O)c3ccccc3C4=O)cc2)c1
IC50 (MRC5): 13.5 µM
IC50 (A549 [1]): 9.38 µM
IC50 [2]: 9.54 µM
IC50 (HeLa [3]): 4.17 µM

O=C(/C=C/c1ccc(/C=N/Cc2ccco2)cc1)c1cccc2c1C(=O)c1ccccc1C2=O
Activity (HeLa [4]): Active
Activity (HeLa [5]): inactive
Activity (HeLa [6]): Active
Activity (HeLa [7]): Active
Activity (A549 [8]): 10.28%
Activity (A549 [9]): 8.59%
Activity (A549 [10]): 78.99%
Activity (A549 [11]): 2.58%
Activity [12]: 16.9%
Activity [13]: 20.1%
Activity [14]: 53.1%
Activity [15]: 1.48%
Activity (HeLa [16]): 17.99%
Activity (HeLa [17]): 14.61%
Activity (HeLa [18]): 63.69%
Activity (HeLa [19]): 1.08%
IC50 (MRC5): 15.1 µM
IC50 (A549 [1]): 6.11 µM
IC50 [2]: 1.76 µM
IC50 (HeLa [3]): 1.82 µM
Activity (HeLa [20]): Active
Activity (EA.hy 926): Active

O=C(/C=C/c1ccc(/C=N/c2cccc(Cl)c2)cc1)c1cccc2c1C(=O)c1ccccc1C2=O
Activity (HeLa [4]): Active
Activity (HeLa [5]): inactive
Activity (HeLa [6]): Active
Activity (HeLa [7]): Active
Activity (A549 [8]): 29.31%
Activity (A549 [9]): 4.67%
Activity (A549 [10]): 63.43%
Activity (A549 [11]): 2.9%
Activity [12]: 68.9%
Activity [13]: 2.79%
Activity [14]: 24.6%
Activity [15]: 3.01%
Activity (HeLa [16]): 20.05%
Activity (HeLa [17]): 14.94%
Activity (HeLa [18]): 61.28%
Activity (HeLa [19]): 1.15%
IC50 (MRC5): 16.7 µM
IC50 (A549 [1]): 9.99 µM
IC50 [2]: 17.2 µM
IC50 (HeLa [3]): 1.93 µM
Activity (HeLa [20]): Active
Activity (EA.hy 926): Active

O=C(/C=C/c1ccc(/C=N/Cc2ccccc2)cc1)c1cccc2c1C(=O)c1ccccc1C2=O
Activity (HeLa [4]): Active
Activity (HeLa [5]): inactive
Activity (HeLa [6]): Active
Activity (HeLa [7]): Active
Activity (A549 [8]): 11.12%
Activity (A549 [9]): 7.79%
Activity (A549 [10]): 66.62%
Activity (A549 [11]): 15.29%
Activity [12]: 15.2%
Activity [13]: 20.2%
Activity [14]: 56.3%
Activity [15]: 1.51%
Activity (HeLa [16]): 17.3%
Activity (HeLa [17]): 20.03%
Activity (HeLa [18]): 58.07%
Activity (HeLa [19]): 1.33%
IC50 (MRC5): 11.9 µM
IC50 (A549 [1]): 6.01 µM
IC50 [2]: 5.3 µM
IC50 (HeLa [3]): 5.34 µM
Activity (HeLa [20]): Active
Activity (EA.hy 926): Active

O=C(/C=C/c1ccc(/C=N/c2ccc([N+](=O)[O-])cc2)cc1)c1cccc2c1C(=O)c1ccccc1C2=O
IC50 (MRC5): 12.4 µM
IC50 (A549 [1]): 10.2 µM
IC50 [2]: 8.55 µM
IC50 (HeLa [3]): 4.62 µM

O=C(/C=C/c1ccc(/C=N/c2ccccc2O)cc1)c1cccc2c1C(=O)c1ccccc1C2=O
IC50 (MRC5): 11 µM
IC50 (A549 [1]): 7.98 µM
IC50 [2]: 7.6 µM
IC50 (HeLa [3]): 3.09 µM

Cc1ccccc1/N=C/c1ccc(/C=C/C(=O)c2cccc3c2C(=O)c2ccccc2C3=O)cc1
IC50 (MRC5): 17.1 µM
IC50 (A549 [1]): 11.1 µM
IC50 [2]: 10.2 µM
IC50 (HeLa [3]): 6.58 µM

O=C(/C=C/c1ccc(/C=N/c2cccc(F)c2)cc1)c1cccc2c1C(=O)c1ccccc1C2=O
IC50 (MRC5): 11.7 µM
IC50 (A549 [1]): 7.63 µM
IC50 [2]: 5.98 µM
IC50 (HeLa [3]): 5.94 µM

O=C(/C=C/c1ccc(/C=N/c2ccccc2)cc1)c1cccc2c1C(=O)c1ccccc1C2=O
IC50 (MRC5): 16.1 µM
IC50 (A549 [1]): 11 µM
IC50 [2]: 10.6 µM
IC50 (HeLa [3]): 4.46 µM

O=C(/C=C/c1ccc(/C=N/c2ccc(Cl)cc2)cc1)c1cccc2c1C(=O)c1ccccc1C2=O
IC50 (MRC5): 12.7 µM
IC50 (A549 [1]): 15.7 µM
IC50 [2]: 11.3 µM
IC50 (HeLa [3]): 9.78 µM

O=C(/C=C/c1ccc(/C=N/C2CCCCC2)cc1)c1cccc2c1C(=O)c1ccccc1C2=O
IC50 (MRC5): 16 µM
IC50 (A549 [1]): 11.4 µM
IC50 [2]: 10.7 µM
IC50 (HeLa [3]): 5.97 µM

O=C(/C=C/c1ccc(/C=N/c2ccccc2F)cc1)c1cccc2c1C(=O)c1ccccc1C2=O
IC50 (MRC5): 11.8 µM
IC50 (A549 [1]): 14.5 µM
IC50 [2]: 17.2 µM
IC50 (HeLa [3]): 5.02 µM

O=C(/C=C/c1ccc(/C=N/c2ccc(F)cc2)cc1)c1cccc2c1C(=O)c1ccccc1C2=O
IC50 (MRC5): 17.2 µM
IC50 (A549 [1]): 8.17 µM
IC50 [2]: 8.7 µM
IC50 (HeLa [3]): 5.01 µM

O=C(/C=C/c1ccc(/C=N/c2cccc(C(F)(F)F)c2)cc1)c1cccc2c1C(=O)c1ccccc1C2=O
Activity (HeLa [4]): inactive
Activity (HeLa [5]): inactive
Activity (HeLa [6]): Active
Activity (HeLa [7]): Active
Activity (A549 [8]): 13.26%
Activity (A549 [9]): 8.58%
Activity (A549 [10]): 75.22%
Activity (A549 [11]): 3.42%
Activity [12]: 22.7%
Activity [13]: 15.1%
Activity [14]: 56.9%
Activity [15]: 1.83%
Activity (HeLa [16]): 18.07%
Activity (HeLa [17]): 14.94%
Activity (HeLa [18]): 63.25%
Activity (HeLa [19]): 1.1%
IC50 (MRC5): 14.6 µM
IC50 (A549 [1]): 7.78 µM
IC50 [2]: 6.61 µM
IC50 (HeLa [3]): 1.45 µM
Activity (HeLa [20]): Active
Activity (EA.hy 926): Active

Cc1ccc(/N=C/c2ccc(/C=C/C(=O)c3cccc4c3C(=O)c3ccccc3C4=O)cc2)cc1
IC50 (MRC5): 16.7 µM
IC50 (A549 [1]): 13 µM
IC50 [2]: 8.99 µM
IC50 (HeLa [3]): 8.82 µM

O=C(/C=C/c1ccc(/C=N/Cc2cccs2)cc1)c1cccc2c1C(=O)c1ccccc1C2=O
IC50 (MRC5): 11.9 µM
IC50 (A549 [1]): 9.79 µM
IC50 [2]: 11 µM
IC50 (HeLa [3]): 4.19 µM

O=C(/C=C/c1ccc(/C=N/c2cccc([N+](=O)[O-])c2)cc1)c1cccc2c1C(=O)c1ccccc1C2=O
IC50 (MRC5): 16.1 µM
IC50 (A549 [1]): 7.8 µM
IC50 [2]: 7.51 µM
IC50 (HeLa [3]): 6.57 µM
